In brackets after ≈: the same amount, converted by molar mass. Activity calls are given as the source filed them. The rule behind the calls is not given here.
What was measured:
[1] = molecular target: T1, Sodium/nucleoside cotransporter 2 (Homo sapiens, UniProt O43868); assay: Inhibition of human CNT2 expressed in African green monkey COS7 cells assessed as reduction of [14C]-inosine uptake by liquid scintillation counting analysis; type: cell-based, COS-7
T1 sequence (O43868 whole entry): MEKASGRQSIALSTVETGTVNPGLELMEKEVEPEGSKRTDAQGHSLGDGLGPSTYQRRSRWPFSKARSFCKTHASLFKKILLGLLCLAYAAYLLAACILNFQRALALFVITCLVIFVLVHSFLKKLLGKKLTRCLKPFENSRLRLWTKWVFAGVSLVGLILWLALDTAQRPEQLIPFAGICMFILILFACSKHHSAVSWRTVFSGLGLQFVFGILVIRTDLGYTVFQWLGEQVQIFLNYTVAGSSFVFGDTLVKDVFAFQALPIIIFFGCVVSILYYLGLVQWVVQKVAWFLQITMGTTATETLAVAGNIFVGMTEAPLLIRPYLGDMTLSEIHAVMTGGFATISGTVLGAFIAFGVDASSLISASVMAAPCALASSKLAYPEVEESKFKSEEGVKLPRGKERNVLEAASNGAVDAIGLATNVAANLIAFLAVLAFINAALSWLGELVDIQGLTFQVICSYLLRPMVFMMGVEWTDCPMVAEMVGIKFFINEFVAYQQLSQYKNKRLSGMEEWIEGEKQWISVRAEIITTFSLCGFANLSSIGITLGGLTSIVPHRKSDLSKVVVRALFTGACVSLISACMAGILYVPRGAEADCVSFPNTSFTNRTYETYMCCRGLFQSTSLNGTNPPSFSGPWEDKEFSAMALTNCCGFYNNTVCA
Method in brief: (§1)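 COS-7 cells transiently transfected with hCNT2 in pCI-neo, assayed after 2 days. Pretreated in Na+-free choline buffer, 37 °C, 2×10 min. Uptake of 10 µM [14C]inosine for 30 min at 37 °C with 10 µM NBMPR, ±Na+, pH 7.4. Na+-dependent uptake set as 100%; lysate counted by scintillation. IC50 by nonlinear regression, ≥3 experiments; top concentration 100 µM.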

[2] = molecular target: T2, Sodium/nucleoside cotransporter 2 (Rattus norvegicus) (UniProt Q62773); assay: Inhibition of rat CNT2 expressed in African green monkey COS7 cells assessed as reduction of [14C]-inosine uptake at 100 uM by liquid scintillation counting analysis; type: cell-based; conditions: COS-7
T2 sequence (whole entry): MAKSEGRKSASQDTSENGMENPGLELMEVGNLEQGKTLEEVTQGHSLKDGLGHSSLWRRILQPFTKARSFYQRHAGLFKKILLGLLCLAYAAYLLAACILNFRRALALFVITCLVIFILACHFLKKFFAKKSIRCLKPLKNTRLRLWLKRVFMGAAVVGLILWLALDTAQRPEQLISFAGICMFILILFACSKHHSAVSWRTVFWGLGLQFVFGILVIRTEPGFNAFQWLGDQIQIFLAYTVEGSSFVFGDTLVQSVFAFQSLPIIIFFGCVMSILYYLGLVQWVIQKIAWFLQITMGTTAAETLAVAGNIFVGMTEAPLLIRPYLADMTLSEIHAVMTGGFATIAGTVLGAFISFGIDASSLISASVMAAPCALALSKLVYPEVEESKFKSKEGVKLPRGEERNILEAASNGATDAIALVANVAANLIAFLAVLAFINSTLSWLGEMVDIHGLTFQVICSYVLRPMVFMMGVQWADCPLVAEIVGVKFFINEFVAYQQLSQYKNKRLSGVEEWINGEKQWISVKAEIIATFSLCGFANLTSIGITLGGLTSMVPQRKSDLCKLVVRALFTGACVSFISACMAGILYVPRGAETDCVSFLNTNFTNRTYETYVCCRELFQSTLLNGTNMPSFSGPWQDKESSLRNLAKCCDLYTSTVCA

[3] = molecular target: T3, Sodium/nucleoside cotransporter 2 (Rattus norvegicus, UniProt Q62773); assay: Inhibition of rat CNT2 expressed in African green monkey COS7 cells assessed as reduction of [14C]-inosine uptake by liquid scintillation counting analysis; type: cell-based, COS-7
T3 sequence (Q62773 whole entry): T2 sequence (whole entry)
Method in brief: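 rCNT2 transiently expressed in COS-7 cells, used 2 days post-transfection. 10 µM [14C]inosine uptake at 37 °C for 30 min in the presence of 10 µM NBMPR. Uptake run with Na+ or with choline replacing Na+, pH 7.4; the Na+-dependent difference defined 100% transport. Scintillation read-out; IC50 by nonlinear regression, ≥3 independent runs.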

[4] = Solubility of compound in JP2 at pH 6.8 after 1 hr at 37 degC; type: physicochemical; conditions: JP2, pH 6.8
Method in brief: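 Solubility measured in JP2, a 1:1 mix of pH 6.8 phosphate buffer and water, after incubation for 1 h at 37 °C.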

[5] = molecular target: T4, Sodium/nucleoside cotransporter 2 (Homo sapiens) (UniProt O43868); assay: Inhibition of human CNT2 expressed in African green monkey COS7 cells assessed as reduction of [14C]-inosine uptake at 100 uM by liquid scintillation counting analysis; type: cell-based; conditions: COS-7; method in brief: as §1
T4 sequence (whole entry): T1 sequence (O43868 whole entry)

[6] = molecular target: T2, Sodium/nucleoside cotransporter 2 (Rattus norvegicus); assay: Inhibition of rat CNT2 expressed in African green monkey COS7 cells assessed as reduction of [14C]-inosine uptake at 1000 uM by liquid scintillation counting analysis; type: cell-based; conditions: COS-7
Method in brief: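 rCNT2 cDNA in pCI-neo, transiently transfected into COS-7 cells and assayed 2 days later. Cells were pre-incubated twice for 10 min at 37 °C in Na+-free choline buffer, pH 7.4. Uptake of 10 µM [14C]/unlabeled inosine ran 30 min at 37 °C with 10 µM NBMPR. Na+-dependent uptake (Na+ minus choline buffer) was set as 100%, and percent inhibition was taken at 1000 µM.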

Rattus norvegicus [7] = assay: Suppression of adenosine/inosine/guanosine mixture-induced elevation of uric acid level in potassium oxonate-treated Sprague-Dawley rat plasma at 50 mg/kg, po measured after 1 hr by phosphotungstic acid method; type: functional
Method in brief: (§2)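 Male SD rats, 5 weeks old, fasted overnight, given potassium oxonate 100 mg/kg sc. After 1 h, a purine mix (adenosine:inosine:guanosine 1:1:1, 50 mg/kg) was given orally together with the test compound (50, or 0.1–10 mg/kg). Aortic blood taken 1 h later under anesthesia; plasma uric acid measured by phosphotungstic acid method. Mean ± SEM; Student's t or Dunnett's test.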

Rattus norvegicus [8] = assay: Suppression of adenosine/inosine/guanosine mixture-induced elevation of uric acid level in potassium oxonate-treated Sprague-Dawley rat plasma at 1 to 10 mg/kg, po measured after 1 hr by phosphotungstic acid method; type: functional, organism-based; method in brief: as §2
[9] = Clearance in Sprague-Dawley rat at 1 mg/kg, iv by LC/MS analysis; type: ADME, organism-based; conditions: in vivo
Method in brief: (§3)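 Male SD rats, 6 weeks old, fasted 16 h; 1.0 mg/mL/kg tail-vein bolus in dimethylacetamide/5% glucose (1:1 v/v). Jugular blood at 2 min and 0.25–24 h. Plasma deproteinized with acetonitrile plus warfarin internal standard, then LC/MS. Noncompartmental analysis; CLtot, Vdss and t1/2 derived from the iv data.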

[10] = Volume of distribution at steady state in Sprague-Dawley rat at 1 mg/kg, iv by LC/MS analysis; type: ADME, organism-based; conditions: in vivo, read-out: Vdss; method in brief: as §3
[11] = Half life in Sprague-Dawley rat at 1 mg/kg, iv by LC/MS analysis; type: ADME, organism-based; conditions: in vivo; method in brief: as §3
[12] = AUC (0 to infinity) in Sprague-Dawley rat at 1 mg/kg, iv by LC/MS analysis; type: ADME, organism-based; set-up: dose 1 mg/kg, route intravenous, time infinity; conditions: in vivo
Method in brief: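 Male SD rats (6 weeks old, fasted 16 h) received a tail-vein bolus of 1.0 mg/mL/kg in dimethylacetamide/5% glucose (1:1 v/v). Heparinized jugular blood was drawn at 2 min and 0.25, 1, 2, 4, 6, 8 and 24 h. Plasma was acetonitrile-deproteinized with warfarin internal standard and run by gradient LC on a C18 column, calibrated 1-5000 ng/mL. AUC came from noncompartmental analysis.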

[13] = Cmax in Sprague-Dawley rat at 10 mg/kg, po by LC/MS analysis; type: ADME, organism-based; set-up: dose 10 mg/kg, route oral; conditions: in vivo
Method in brief: (§4)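 Male SD rats, 6 weeks old, fasted 16 h; oral dose 10 mg/5 mL/kg as a suspension in 0.5% sodium carboxymethylcellulose. Jugular blood at 0.25, 0.5, 1, 2, 4, 6, 8 and 24 h. Acetonitrile-deproteinized plasma with warfarin internal standard analysed by LC/MS. Parameters from noncompartmental analysis.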

[14] = Tmax in Sprague-Dawley rat at 10 mg/kg, po by LC/MS analysis; type: ADME, organism-based; conditions: in vivo; method in brief: as §4
[15] = AUC (0 to infinity) in Sprague-Dawley rat at 10 mg/kg, po by LC/MS analysis; type: ADME, organism-based; set-up: dose 10 mg/kg, route oral, time infinity; conditions: in vivo
Method in brief: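 Fasted (16 h) 6-week-old male SD rats were dosed orally at 10 mg/5 mL/kg as a suspension in 0.5% sodium carboxymethylcellulose. Heparinized jugular blood was sampled at 0.25, 0.5, 1, 2, 4, 6, 8 and 24 h. Plasma was deproteinized with acetonitrile plus warfarin internal standard and quantified by gradient C18 LC against a 1-5000 ng/mL standard curve. AUC was derived noncompartmentally.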

[16] = Oral bioavailability in Sprague-Dawley rat at 10 mg/kg by LC/MS analysis; type: ADME, organism-based; conditions: in vivo
Method in brief: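 Oral F in fasted male SD rats from noncompartmental AUCs. Oral arm: 10 mg/kg suspended in 0.5% CMC-Na. IV arm: 1.0 mg/kg in dimethylacetamide/5% glucose. F = (AUCpo/AUCiv)×(dose iv/dose po)×100. Plasma measured by LC/MS.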

SMILES	IC50 [1]	inhibition [2]	IC50 [3]	solubility at 1 h [4]	other results
Nc1ncnc2c1nc(NCc1ccc(-c3ccccc3)c(OCCCCCO)c1)n2[C@@H]1O[C@H](CO)[C@@H](O)[C@H]1O	1.6 µM	–	60 µM	–	–
Nc1ncnc2c1nc(NCc1ccc(-c3ccccc3)cc1)n2[C@@H]1O[C@H](CO)[C@@H](O)[C@H]1O	–	inactive	–	3 µg/mL (≈ 6.69 µM)	–
O=c1[nH]cnc2c1nc(NCc1ccc(-c3ccccc3)c(OCCCCO)c1)n2[C@@H]1O[C@H](CO)[C@@H](O)[C@H]1O	20.1 µM	–	> 1000 µM	–	inhibition [6]: 18%
CC(C)Oc1cc(-c2ccccc2)ccc1CNc1nc2c(N)ncnc2n1[C@@H]1O[C@H](CO)[C@@H](O)[C@H]1O	9.3 µM	inactive	–	–	–
CCOc1cc(CNc2nc3c(N)ncnc3n2[C@@H]2O[C@H](CO)[C@@H](O)[C@H]2O)ccc1-c1ccccc1	2.3 µM	inactive	–	121 µg/mL (≈ 246 µM)	–
COC(=O)COc1cc(CNc2nc3c(N)ncnc3n2[C@@H]2O[C@H](CO)[C@@H](O)[C@H]2O)ccc1-c1ccccc1	3.3 µM	inactive	–	–	–
Nc1ncnc2c1nc(NCc1ccc(-c3ccccc3)c(O)c1)n2[C@@H]1O[C@H](CO)[C@@H](O)[C@H]1O	1.2 µM	inactive	–	–	–
Nc1ncnc2c1nc(NCc1ccc(-c3ccccn3)cc1)n2[C@@H]1O[C@H](CO)[C@@H](O)[C@H]1O	1.5 µM	inactive	–	–	–
Nc1ncnc2c1nc(NCc1ccc(-c3ccccc3)c(OCCCCO)c1)n2[C@@H]1O[C@H](CO)[C@@H](O)[C@H]1O	0.94 µM	–	38 µM	190 µg/mL (≈ 354 µM)	Activity (Rattus norvegicus [7]): 42%
Nc1ncnc2c1nc(NCc1ccc(-c3ccccc3)c(OCCO)c1)n2[C@@H]1O[C@H](CO)[C@@H](O)[C@H]1O	3.1 µM	49%	> 100 µM	–	–
COc1cc(CNc2nc3c(N)ncnc3n2[C@@H]2O[C@H](CO)[C@@H](O)[C@H]2O)ccc1-c1ccccc1	1.3 µM	inactive	–	215 µg/mL (≈ 449 µM)	–

The next lines start with results.

IC50 [1]	inhibition [2]	IC50 [3]	solubility at 1 h [4]	SMILES	other results
1.3 µM	inactive	–	–	Nc1ncnc2c1nc(NCc1ccc(-c3ccccc3)cc1O)n2[C@@H]1O[C@H](CO)[C@@H](O)[C@H]1O	–
1 µM	11%	> 100 µM	–	Nc1ncnc2c1nc(NCc1ccc(-c3cccnc3)cc1)n2[C@@H]1O[C@H](CO)[C@@H](O)[C@H]1O	–
1.1 µM	–	45.1 µM	–	Nc1ncnc2c1nc(NCc1ccc(-c3ccccc3)c(OCCCO)c1)n2[C@@H]1O[C@H](CO)[C@@H](O)[C@H]1O	–
2.7 µM	inactive	–	–	Nc1ncnc2c1nc(NCc1ccc(-c3ccncc3)cc1)n2[C@@H]1O[C@H](CO)[C@@H](O)[C@H]1O	–
5.4 µM	inactive	–	2 µg/mL (≈ 4.06 µM)	CCOc1cc(-c2ccccc2)ccc1CNc1nc2c(N)ncnc2n1[C@@H]1O[C@H](CO)[C@@H](O)[C@H]1O	–
–	inactive	–	–	CCCOc1cc(-c2ccccc2)ccc1CNc1nc2c(N)ncnc2n1[C@@H]1O[C@H](CO)[C@@H](O)[C@H]1O	inhibition [5]: inactive
5.5 µM	< 5%	> 100 µM	–	NC(=O)COc1cc(CNc2nc3c(N)ncnc3n2[C@@H]2O[C@H](CO)[C@@H](O)[C@H]2O)ccc1-c1ccccc1	–
5.2 µM	inactive	–	–	CCCOc1cc(CNc2nc3c(N)ncnc3n2[C@@H]2O[C@H](CO)[C@@H](O)[C@H]2O)ccc1-c1ccccc1	–
1.1 µM	inactive	–	4 µg/mL (≈ 8.36 µM)	COc1cc(-c2ccccc2)ccc1CNc1nc2c(N)ncnc2n1[C@@H]1O[C@H](CO)[C@@H](O)[C@H]1O	–
0.062 µM	–	1.5 µM	120 µg/mL (≈ 231 µM)	OCCCCOc1cc(CNc2nc3ccccc3n2[C@@H]2O[C@H](CO)[C@@H](O)[C@H]2O)ccc1-c1ccccc1	Activity (Rattus norvegicus [8]): Active; clearance [9]: 6.57 mL/min/kg; Vd [10]: 0.117 L/kg; half-life [11]: 1.7 h; AUC(0-inf) [12]: 5 µM·h; Cmax [13]: 110 nM; Tmax [14]: 0.83 h; AUC(0-inf) [15]: 0.25 µM·h; bioavailability [16]: 0.51%
10.4 µM	inactive	–	–	CC(C)Oc1cc(CNc2nc3c(N)ncnc3n2[C@@H]2O[C@H](CO)[C@@H](O)[C@H]2O)ccc1-c1ccccc1	–
